Assay: Inhibition of full length HCV NS3/4A protease
Parameters: species or system Hepacivirus hominis
In short: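 30 min room-temperature preincubation with inhibitor, then FRET substrate RET S1 at 2 µM final. Activity followed continuously 20 min (ex 355/em 500 nm); IC50 by non-linear fit, Ki derived from IC50.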

Structure (SMILES)	Ki
CC[C@H](NC(=O)C1CC(Oc2cc(-c3ccccc3)nc3cc(OC)ccc23)C=C1C(=O)N[C@H](C(=O)N[C@H](C(=O)NC)C1CCCCC1)C(C)(C)C)C(=O)O (some centres undefined)	280 nM
CCC[C@H](NC(=O)[C@H]1C[C@H](Oc2cc(-c3ccccc3)nc3cc(OC)ccc23)C=C1C(=O)N[C@H](C(=O)N[C@H](C(=O)OC)C1CCCCC1)C(C)C)C(=O)O	2560 nM
CCC[C@H](NC(=O)[C@H]1C[C@H](Oc2cc(-c3ccccc3)nc3cc(OC)ccc23)C=C1C(=O)N[C@H](C(=O)N[C@H](C(=O)OC)C1CCCCC1)C(C)(C)C)C(=O)O	> 2000 nM
C=C[C@@H]1C[C@]1(NC(=O)[C@H]1C[C@H](Oc2cc(-c3ccccc3)nc3cc(OC)ccc23)C=C1C(=O)N[C@H](C(=O)N[C@H](C(=O)NC)C1CCCCC1)C(C)(C)C)C(=O)O	23 nM
C=C[C@@H]1C[C@]1(NC(=O)[C@@H]1C[C@@H](Oc2cc(-c3ccccc3)nc3cc(OC)ccc23)C=C1C(=O)N[C@H](C(=O)N[C@H](C(=O)OC)C1CCCCC1)C(C)(C)C)C(=O)O	1.1 nM
C=C[C@@H]1C[C@]1(NC(=O)C1CC(Oc2cc(-c3ccccc3)nc3cc(OC)ccc23)C=C1C(=O)N[C@H](C(=O)N[C@H](C(=O)OC)C1CCCCC1)C(C)C)C(=O)O (some centres undefined)	24 nM
C=C[C@@H]1C[C@]1(NC(=O)C1CC(Oc2cc(-c3ccccc3)nc3cc(OC)ccc23)C=C1C(=O)N[C@H](C(=O)N(C)[C@H](C(=O)NC)C1CCCCC1)C(C)(C)C)C(=O)O (some centres undefined)	> 5000 nM
CC[C@H](NC(=O)C1CC(Oc2cc(-c3ccccc3)nc3cc(OC)ccc23)C=C1C(=O)N[C@H](C(=O)N[C@H](C(=O)OC)C1CCCCC1)C(C)C)C(=O)O (some centres undefined)	523 nM
C=C[C@@H]1C[C@]1(NC(=O)[C@@H]1C[C@@H](Oc2cc(-c3ccccc3)nc3cc(OC)ccc23)C=C1C(=O)N[C@H](C(=O)N[C@H](C(=O)NC)C1CCCCC1)C(C)(C)C)C(=O)O	1.3 nM
C=C[C@@H]1C[C@]1(NC(=O)C1CC(Oc2cc(-c3ccccc3)nc3cc(OC)ccc23)C=C1C(=O)N[C@H](C(=O)N[C@H](C(=O)NC)C1CCCCC1)C(C)(C)C)C(=O)OC(C)(C)C (some centres undefined)	> 2000 nM
C=C[C@@H]1C[C@]1(NC(=O)[C@@H]1C[C@@H](Oc2cc(-c3ccccc3)nc3cc(OC)ccc23)C[C@H]1C(=O)N[C@H](C(=O)N[C@H](C(=O)NC)C1CCCCC1)C(C)(C)C)C(=O)O	16 nM
CC[C@H](NC(=O)[C@@H]1C[C@@H](Oc2cc(-c3ccccc3)nc3cc(OC)ccc23)C=C1C(=O)N[C@@H](C(=O)N[C@@H](C(=O)OC)C1CCCCC1)C(C)C)C(=O)O	> 2000 nM
CCC[C@H](NC(=O)[C@@H]1C[C@@H](Oc2cc(-c3ccccc3)nc3cc(OC)ccc23)C=C1C(=O)N[C@H](C(=O)N[C@H](C(=O)OC)C1CCCCC1)C(C)(C)C)C(=O)O	30 nM
C=C[C@@H]1C[C@]1(NC(=O)C1CC(Oc2cc(-c3ccccc3)nc3cc(OC)ccc23)C=C1C(=O)N[C@H](C(=O)N[C@H](C(=O)OC)C1CCCCC1)C(C)(C)C)C(=O)OC(C)(C)C (some centres undefined)	> 2000 nM
CCC[C@H](NC(=O)C1CC(Oc2cc(-c3ccccc3)nc3cc(OC)ccc23)C=C1C(=O)N[C@H](C(=O)N[C@H](C(=O)NC)C1CCCCC1)C(C)(C)C)C(=O)O (some centres undefined)	67 nM
CC[C@H](NC(=O)C1CC(Oc2cc(-c3ccccc3)nc3cc(OC)ccc23)C=C1C(=O)N[C@H](C(=O)N[C@H](C(=O)OC)C1CCCCC1)C(C)(C)C)C(=O)O (some centres undefined)	503 nM
CC[C@H](NC(=O)C1CC(Oc2cc(-c3ccccc3)nc3cc(OC)ccc23)C=C1C(=O)N[C@H](C(=O)OC)C(C)C)C(=O)O (some centres undefined)	> 2000 nM
C=C[C@@H]1C[C@]1(NC(=O)[C@H]1C[C@H](Oc2cc(-c3ccccc3)nc3cc(OC)ccc23)C=C1C(=O)N[C@H](C(=O)N[C@H](C(=O)OC)C1CCCCC1)C(C)(C)C)C(=O)O	108 nM
CCC[C@H](NC(=O)[C@@H]1C[C@@H](Oc2cc(-c3ccccc3)nc3cc(OC)ccc23)C=C1C(=O)N[C@H](C(=O)N[C@H](C(=O)OC)C1CCCCC1)C(C)C)C(=O)O	102 nM
